# From ChEMBL document CHEMBL3272175, “Potential antitumor agents. 17. 9-Anilino-10-methylacridinium salts” (J Med Chem, 1976)
# Tests used:
# L1210 [1] = experiment: Antitumor activity against mouse L1210 cells allografted in C3H/DBA2 F1 mouse assessed as increase in life span at optimum dose, ip qd administered for 5 days relative to control; format: functional
# Outline: (§1)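 Mice: C3H/DBA2 F1 hybrids, 18.5-22.5 g, inoculated ip with 10⁵ L1210 cells on day 1. Treatment ip daily for 5 days from 24 h later, dose in 0.2 ml water (suspended or dissolved). T/C = ratio of mean life spans, treated vs control; optimum dose gives maximum T/C.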
# L1210 [2] = experiment: Antitumor activity against mouse L1210 cells allografted in ip dosed C3H/DBA2 F1 mouse assessed as optimum dose required to increase in maximum life span administered as qd for 5 days; format: functional; outline: as §1
# [3] = Dissociation constant, pKa of the compound; format: physicochemical
SMILES,T/C (L1210 [1]),Activity (L1210 [2]),pKa [3]
C[n+]1c2ccccc2c(Nc2ccccc2)c2cc(N)ccc21,162%,14 mg/kg/day,
COc1cc(NS(C)(=O)=O)ccc1Nc1c2ccccc2[n+](C)c2ccc(Cl)cc12,179%,12 mg/kg/day,
C[n+]1c2ccccc2c(Nc2ccccc2)c2ccc(N)cc21,148%,20 mg/kg/day,
c1ccc(Nc2c3ccccc3nc3ccccc23)cc1,,>500 mg/kg/day,
CCS(=O)(=O)Nc1ccc(Nc2c3ccccc3[n+](C)c3ccccc23)cc1,166%,110 mg/kg/day,
CS(=O)(=O)Nc1ccc(Nc2c3ccccc3nc3ccccc23)cc1,207%,45 mg/kg/day,
CS(=O)(=O)Nc1ccc(Nc2c3ccccc3nc3ccc(Br)cc23)cc1,165%,35 mg/kg/day,
CC(=O)Nc1ccc2c(c1)c(Nc1ccc(NS(C)(=O)=O)cc1)c1ccccc1[n+]2C,181%,6 mg/kg/day,
Nc1cccc(Nc2c3ccccc3nc3ccccc23)c1,146%,40 mg/kg/day,
Cn1ccc(=N)cc1,,,12.5
CC(=O)Nc1cccc(Nc2c3ccccc3[n+](C)c3ccccc23)c1,132%,67 mg/kg/day,
CS(=O)(=O)Nc1ccc(Nc2c3ccccc3nc3cc(N)ccc23)cc1,178%,25 mg/kg/day,
COc1cc(NS(C)(=O)=O)ccc1Nc1c2ccccc2nc2ccc(Cl)cc12,172%,10 mg/kg/day,
CCS(=O)(=O)Nc1ccc(Nc2c3ccccc3[n+](C)c3ccc(Cl)cc23)c(OC)c1,166%,60 mg/kg/day,
C[n+]1c2ccccc2c(Nc2ccc(S(N)(=O)=O)cc2)c2ccccc21,,>500 mg/kg/day,
CC(=O)Nc1ccc2nc3ccccc3c(Nc3ccc(NS(C)(=O)=O)cc3)c2c1,214%,13 mg/kg/day,
Cn1ccc(=N)c2ccccc21,,,12.4
NC(=O)c1ccc(Nc2c3ccccc3nc3ccccc23)cc1,,>500 mg/kg/day,
C[n+]1c2ccccc2c(Nc2ccc(C(N)=O)cc2)c2ccccc21,,>500 mg/kg/day,
C[n+]1c2ccccc2c(Nc2ccccc2)c2ccc([N+](=O)[O-])cc21,,>500 mg/kg/day,
C[n+]1c2ccccc2c(Nc2ccc(NS(C)(=O)=O)cc2)c2cc(Br)ccc21,168%,47 mg/kg/day,
C[n+]1c2ccccc2c(Nc2ccc(NS(C)(=O)=O)cc2)c2ccc([N+](=O)[O-])cc21,,>500 mg/kg/day,
COc1cc(NS(C)(=O)=O)ccc1Nc1c2ccccc2[n+](C)c2ccc(Br)cc12,158%,12 mg/kg/day,

SMILES,T/C (L1210 [1]),Activity (L1210 [2]),pKa [3]
Nc1ccc(Nc2c3ccccc3nc3ccccc23)cc1,172%,33 mg/kg/day,
C[n+]1c2ccccc2c(Nc2ccc(NS(C)(=O)=O)cc2)c2ccc(N)cc21,167%,5 mg/kg/day,
CC(=O)Nc1ccc2c(Nc3ccccc3)c3ccccc3[n+](C)c2c1,126%,50 mg/kg/day,
C[n+]1c2ccccc2c(Nc2ccc(NS(C)(=O)=O)cc2)c2cc(N)ccc21,180%,1.25 mg/kg/day,
CC(=O)Nc1ccc2c(c1)c(Nc1ccccc1)c1ccccc1[n+]2C,158%,22 mg/kg/day,
CCCS(=O)(=O)Nc1ccc(Nc2c3ccccc3nc3ccccc23)cc1,134%,225 mg/kg/day,
COc1cc(NS(C)(=O)=O)ccc1Nc1c2ccccc2nc2ccccc12 [AMSACRINE],196%,12 mg/kg/day,
NS(=O)(=O)c1ccc(Nc2c3ccccc3nc3ccccc23)cc1,,>500 mg/kg/day,
C[n+]1c2ccccc2c(Nc2ccc(N)cc2)c2ccccc21,163%,75 mg/kg/day,
C[n+]1c2ccccc2c(Nc2cccc(N)c2)c2ccccc21,137%,120 mg/kg/day,
CCCCS(=O)(=O)Nc1ccc(Nc2c3ccccc3[n+](C)c3ccccc23)cc1,,>500 mg/kg/day,
COc1cc(NS(C)(=O)=O)ccc1Nc1c2ccccc2nc2ccc(Br)cc12,219%,6 mg/kg/day,
CS(=O)(=O)Nc1ccc(Nc2c3ccccc3nc3ccc(N)cc23)cc1,181%,2.5 mg/kg/day,
C[n+]1c2ccccc2c(Nc2ccccc2)c2ccccc21,,>500 mg/kg/day,
CC(=O)Nc1ccc2c(Nc3ccc(NS(C)(=O)=O)cc3)c3ccccc3[n+](C)c2c1,134%,15 mg/kg/day,
CCCCS(=O)(=O)Nc1ccc(Nc2c3ccccc3nc3ccccc23)cc1,,>500 mg/kg/day,
COc1cc(NS(C)(=O)=O)ccc1Nc1c2ccccc2[n+](C)c2ccccc12,172%,12 mg/kg/day,
CCCS(=O)(=O)Nc1ccc(Nc2c3ccccc3[n+](C)c3ccccc23)cc1,,>500 mg/kg/day,
CCS(=O)(=O)Nc1ccc(Nc2c3ccccc3nc3ccccc23)cc1,183%,150 mg/kg/day,
CS(=O)(=O)Nc1ccc(Nc2c3ccccc3nc3cc([N+](=O)[O-])ccc23)cc1,127%,250 mg/kg/day,
CC(=O)Nc1ccc2c(Nc3ccc(NS(C)(=O)=O)cc3)c3ccccc3nc2c1,147%,375 mg/kg/day,
CC(=O)Nc1cccc(Nc2c3ccccc3nc3ccccc23)c1,133%,30 mg/kg/day,
C[n+]1c2ccccc2c(Nc2ccc(NS(C)(=O)=O)cc2)c2ccccc21,184%,95 mg/kg/day,
